# In PubChem BioAssay:
# Activity calls are given as the source filed them. Unless noted, no stated cut-off is given here; in the data, active means inhibition above about 30%; inactive means the rest.
# Legend:
# [1] = HUVEC growth inhibition – cell-based, human, primary screen (AID 575;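 active means viability at or below 30% in both replicate assays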;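 further: 100% = median of untreated cell wells with 0.1% DMSO on each plate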); settings: HUVEC proliferation, CellTiter-Glo luminescence, 72 h; at 10 µM; stronger effect = lower value
# Summary of the method: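 Test system: HUVEC primary cells. Quantity: 1250 endothelial cells in each well. Dosing: single-point 10 µM, DMSO 0.1% final. Incubation: 72 h treatment at 37 °C. Measured by: CTG luminescence. Control set: DMSO cell controls and MePR drug controls. Plate: collagen-coated 384-well format.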
# [2] = H69AR cell proliferation blockers – human, duplicate replicates, primary screen (AID 580;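 active means viability at or under a set limit in both replicates, limit being median viability minus 3 SD, cut at about 48% in these data, passing the limit was not always enough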;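 further: 100% = mean luminescence of untreated wells and 0% = no signal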); settings: H69AR lung tumor cells viability, ATP luminescence, 72 h; at 10 µM; stronger effect = lower value
# [3] = MRP1 drug-resistance reversers in H69AR cells – cell-based, doxorubicin co-treatment, pilot screen (AID 601;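 active means viability loss from added drug above about 55%, and viability with drug at most 40%, in both replicates, limit read from the data, passing the limit was not always enough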); settings: CellTiter-Glo, 72 h, at 10 µM; for differential viability (reversal): stronger effect = higher value
# [4] = yeast transport mutant growth inhibition pilot in 384-well plates, post-Golgi transport modulator project (AID 636; in the data active means inhibition above about 31%); settings: absorbance 615 nm, about 18 h, stronger effect = higher value
# [5] = growth suppression of yeast trafficking mutant, preliminary HTS, modulators of trafficking downstream of Golgi apparatus project, 1536-format plate, OD 615 nm (AID 637); settings: yeast transport mutant growth, absorbance 615 nm, 18 h; stronger effect = higher value
# [6] = H69AR cells + 2 uM doxorubicin, measured here: viability with 2 uM doxorubicin, stronger effect = lower value
# [7] = H69AR cells, compound alone cytotoxicity
Structure (SMILES),viability [1],viability [2],differential viability (reversal) ([3]; H69AR cells + 2 uM doxorubicin),"viability [3, 6] [%]","viability [3, 7] [%]",inhibition [4],inhibition [5]
CCCOc1cccc(C(=O)N(Cc2ccco2)C2CCS(=O)(=O)C2)c1 (stereo not drawn),98% (inactive),90.5% (inactive),0.72% (inactive),89.8,90.5,-3.6% (inactive),-7.94% (inactive)
CC(=O)Nc1ccc(S(=O)(=O)N2CCN(Cc3ccncc3)CC2)cc1,90.7% (inactive),109% (inactive),18.1% (inactive),90.5,109,-5.13% (inactive),1.59% (inactive)
CCCC(=O)Nc1ccccc1NC(=O)CCC,108% (inactive),96% (inactive),7.25% (inactive),88.8,96,-2.24% (inactive),-2.38% (inactive)
COc1ccc(CN2C(=O)c3ccccc3C2C(=O)NC2CCCC2)c(OC)c1 (stereo not drawn),104% (inactive),86.2% (inactive),1.22% (inactive),84.9,86.2,0.53% (inactive),-4.6% (inactive)
CCCCOc1ccc(C(=O)N2CCC(C)CC2)cc1,111% (inactive),104% (inactive),17.9% (inactive),85.7,104,-3.2% (inactive),0.48% (inactive)
COc1ccccc1CC(=O)NCc1ccc2c(c1)OCO2,106% (inactive),93.5% (inactive),9.18% (inactive),84.3,93.5,-7.2% (inactive),6.19% (inactive)
CCOC(=O)c1nn(-c2sc(C(=O)OC)c(C)c2C(=O)OC)cc1O,105% (inactive),85.1% (inactive),3.34% (inactive),81.7,85.1,-1.82% (inactive),3.33% (inactive)
CCN1CCN(Cc2c(C)[nH]c3ccc(OC)cc3c2=O)CC1,96.8% (inactive),93.5% (inactive),4.75% (inactive),88.8,93.5,-2.73% (inactive),4.44% (inactive)
CCS(=O)(=O)N1CCC(C(=O)N2CCOCC2)CC1,92.1% (inactive),98.5% (inactive),-1.11% (inactive),99.6,98.5,-0.52% (inactive),-0.16% (inactive)
N#Cc1c(SCC(=O)N2CCOCC2)nsc1SCC(=O)N1CCOCC1,97.7% (inactive),97.2% (inactive),11.5% (inactive),85.7,97.2,-1.3% (inactive),-3.02% (inactive)
Cc1cc(NC(=O)C2CCCC2)nc2c1c(=O)oc1ccccc12,60.3% (inactive),62.8% (inactive),-24.9% (inactive),87.8,62.8,-5.45% (inactive),3.49% (inactive)
Cc1ccc(S(=O)(=O)NC(C(=O)OCC(=O)NC2CCS(=O)(=O)C2)C(C)C)cc1 (stereo not drawn),98.1% (inactive),92.9% (inactive),0.03% (inactive),92.8,92.9,-1.69% (inactive),0.63% (inactive)
O=C(CSc1nnc(-c2ccncc2)o1)Oc1ccccc1,101% (inactive),102% (inactive),15.9% (inactive),85.9,102,-6.4% (inactive),3.02% (inactive)
O=C(Nc1ccc(Cc2ccncc2)cc1)C1CC1,88.2% (inactive),99.5% (inactive),17.4% (inactive),82.1,99.5,-2.21% (inactive),1.75% (inactive)
